The species named for one test is Homo sapiens. In words: In vitro inhibition of histamine release from human basophils. The class given is functional, organism-based.
Details: not given
A digest of the protocol: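 Human basophils separated from leukocytes were incubated with test compound, then challenged with anti-IgE or antigen (Lichtenstein method). Histamine release was measured against controls and blanks. IC50 is the concentration lowering histamine release by 50%.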
On to `FC(F)(F)c1cccc(Nc2nccc(-c3ccccn3)n2)c1` [listing 1 of 2 here], for which the IC50 is 2.9 µM. Still for that read-out and setting: the result for `c1cc(Nc2nccc(-c3ccncc3)n2)cc(-n2ccnc2)c1` reads 0.6 µM; that for `FC(F)(F)c1cccc(Nc2nccc(-c3cccnc3)n2)c1` [listing 1 of 2 here], 0.7 µM. On to `FC(F)(F)c1cccc(Nc2nccc(-c3ccccn3)n2)c1` [listing 2 of 2 here], for which the IC50 was found to be 0.4 µM. The compound `FC(F)(F)c1cccc(Nc2nccc(-c3cccnc3)n2)c1` [listing 2 of 2 here] showed an IC50 of 2.1 µM.

Regarding `Nc1ccc(Nc2nccc(-c3ccncc3)n2)cc1` [listing 1 of 2 here], the IC50 was 2.4 µM. On the same count and under the same terms, the result for `c1ccc(-c2ccnc(Nc3cccc(-n4ccnc4)c3)n2)nc1` reads 0.2 µM.

Still in this test, the particulars now being: Homo sapiens.
In the case of `Nc1ccc(Nc2nccc(-c3ccccn3)n2)cc1`, half-maximal inhibition (IC50) required 1.5 µM. Consider `Cc1cn(-c2ccc(Nc3nccc(-c4ccncc4)n3)cc2)cn1`, for which the 50% inhibitory concentration (IC50) was above 3 µM. As for `c1ccc(Nc2nccc(-c3ccncc3)n2)cc1`, the half-maximal inhibitory concentration (IC50) worked out at 0.9 µM. Regarding `Fc1cccc(Nc2nccc(-c3ccccn3)n2)c1`, the IC50 worked out at 1 µM.

Regarding `COc1cccc(Nc2nccc(-c3sccc3C)n2)c1`, the half-inhibitory concentration (IC50) was above 24 µM.

Take `Cc1ccsc1-c1ccnc(Nc2ccc(N(C)C)cc2)n1`: the IC50 came to 1.8 µM.

The compound `CCN(CC)CCOc1cccc(Nc2nccc(-c3cccnc3)n2)c1` yielded a half-maximal inhibitory concentration (IC50) of 2.9 µM. Regarding `Cc1cc(-c2ccnc(Nc3ccc(N(C)C)cc3)n2)c(C)o1`, the IC50 was determined as 4.9 µM. Turning to `Cc1cc(C)cc(Nc2nc(C)cc(-c3ccco3)n2)c1`, the IC50 is above 24 µM. Same read-out and setting: next, `Nc1cccc(Nc2nccc(-c3ccccn3)n2)c1`: 0.3 µM; `c1ccc(-c2ccnc(Nc3cccc(OCCn4ccnc4)c3)n2)nc1`: 0.4 µM.

As for `CCc1ccc(Nc2nccc(-c3cnccn3)n2)cc1`, half-maximal inhibition (IC50) required 1.9 µM. The compound `CCN(CC)CCOc1ccccc1Nc1nccc(-c2cccnc2)n1` yielded a 50% inhibitory concentration (IC50) above 6 µM. Same read-out and setting: next, `CC1CCN(c2ccc(Nc3nccc(-c4ccco4)n3)cc2)CC1`: 1.8 µM. Compound `Cc1cc(C)cc(Nc2nccc(-c3cccs3)n2)c1` showed an IC50 of 4.3 µM.

`COc1cccc(Nc2nc(C)cc(-c3ccncc3)n2)c1` had an IC50 above 24 µM. `COc1ccc(Nc2nccc(-c3ccsc3)n2)cc1` showed an IC50 of 15.6 µM.

For `COc1ccc(N(C)c2nccc(-c3cccnc3)n2)cc1`, the IC50 was above 24 µM. Still for that read-out and setting: next, `CN(C)c1ccc(Nc2nccc(-c3ccco3)n2)cc1`: 1.9 µM. In the case of `CCc1cccc(Nc2nccc(-c3ccsc3)n2)c1`, the IC50 came out at 1.1 µM. `Oc1ccccc1Nc1nccc(-c2cccnc2)n1` showed an IC50 of 23.5 µM.

`CC(C)(C)c1ccc(Nc2nccc(-c3cccnc3)n2)cc1` displayed an IC50 of 0.6 µM.

In turn, `Oc1ccc(Nc2nccc(-c3ccncc3)n2)cc1` registered an IC50 of 3.3 µM.

On to `Cc1cc(-c2ccnc(Nc3ccccc3)n2)c(C)o1`, for which half-maximal inhibition (IC50) was put at 2 µM. `CC(=O)N(C)c1ccc(Nc2nccc(-c3ccncc3)n2)cc1` gave an IC50 of 0.5 µM. For the compound `Cc1cc(-c2ccco2)nc(Nc2ccc(N(C)C)cc2)n1`, the IC50 was 5.9 µM. `CN(C)c1cccc(Nc2nccc(-c3cccs3)n2)c1` returned an IC50 of 2.4 µM. `CC1CCN(c2ccc(Nc3nccc(-c4ccccn4)n3)cc2)CC1` gave an IC50 of 1.9 µM.

`CC(=O)N(C)c1ccc(Nc2nccc(-c3ccccn3)n2)cc1` registered an IC50 of 1.8 µM. Regarding `Nc1ccc(Nc2nccc(-c3cccnc3)n2)cc1`, it took 2.8 µM to reach half-maximal inhibition (IC50).

`COc1ccc(N(C)c2nccc(-c3ccncc3)n2)cc1` gave an IC50 above 24 µM. Compound `c1ccc(Nc2nccc(-c3cccnc3)n2)cc1` came in with an IC50 of 0.9 µM. `Cc1cccc(Nc2nccc(-c3cccs3)n2)c1`: the IC50 turned out to be 0.3 µM. Same read-out and setting: the result for `CN(C)c1cccc(Nc2nccc(-c3ccncc3)n2)c1` reads 3.7 µM; that for `COc1cccc(Nc2nccc(-c3ccccn3)n2)c1`, 0.2 µM. Turning to `CC1CCN(c2cccc(Nc3nccc(-c4cccnc4)n3)c2)CC1`, the IC50 worked out at 1.2 µM. Compound `Cc1cccc(Nc2nccc(-c3ccc(C)o3)n2)c1` came in with an IC50 of 2 µM. Turning to `Cc1cccc(Nc2nccc(-c3ccncc3)n2)c1`, the IC50 came out at 8.8 µM. The compound `Cc1cc(C)cc(Nc2nccc(-c3cc(C)oc3C)n2)c1` registered an IC50 of 4.1 µM. On the same count and under the same terms, the result for `Cc1cccc(Nc2nccc(-c3ccc[nH]3)n2)c1` reads 8.5 µM; that for `Cc1cc(C)cc(Nc2nc(C)cc(-c3ccccn3)n2)c1`, above 24 µM.

For `COc1ccc(Nc2nccc(-c3cccnc3)n2)cc1`, the IC50 was 1.7 µM. Compound `CCOC(=O)c1ccc(Nc2nccc(-c3cccnc3)n2)cc1` returned a 50% inhibitory concentration (IC50) of 12.4 µM. In the case of `CC(=O)Nc1cccc(Nc2nccc(-c3cccnc3)n2)c1`, it took 3.6 µM to reach half-maximal inhibition (IC50). Take `c1ccc(-c2nccc(-c3ccncc3)n2)cc1`: the IC50 amounted to 13.9 µM.

Turning to `c1csc(-c2ccnc(Nc3ccc(-n4ccnc4)cc3)n2)c1`, 4.3 µM corresponded to half-maximal inhibition (IC50).

`CC1CCN(c2cccc(Nc3nccc(-c4ccco4)n3)c2)CC1` yielded an IC50 of 5 µM. For `Nc1ccc(Nc2nccc(-c3ccncc3)n2)cc1` [listing 2 of 2 here], the IC50 worked out at 2.9 µM. `Nc1cccc(Nc2nccc(-c3cccnc3)n2)c1` gave an IC50 of 0.5 µM. The compound `Cc1ccc(Nc2nccc(-c3ccccn3)n2)cc1C` yielded a half-maximal inhibitory concentration (IC50) of 5.9 µM. `Cc1cc(-c2ccc(C)s2)nc(Nc2ccccc2)n1` displayed an IC50 of 24.8 µM. `CN(C)c1ccc(Nc2nccc(-c3ccsc3)n2)cc1` registered a half-inhibitory concentration (IC50) of 2.1 µM. In turn, `COc1cccc(Nc2nccc(-c3ccc(C)s3)n2)c1` registered an IC50 of 2.3 µM. Take `CCN(CC)c1ccc(Nc2nccc(-c3ccco3)n2)cc1`: the IC50 is 8.7 µM. As for `c1cc(Nc2nccc(-c3cccs3)n2)cc(OCCn2ccnc2)c1`, the IC50 came out at 0.1 µM.

`CC(=O)N(C)c1ccc(Nc2nccc(-c3cccnc3)n2)cc1`: the 50% inhibitory concentration (IC50) turned out to be 0.9 µM. On to `c1ccc(Nc2nccc(-c3ccco3)n2)cc1`, for which half-maximal inhibition (IC50) was put at 32 µM. The compound `COc1cccc(Nc2nccc(-c3ccncc3)n2)c1` returned an IC50 of 0.4 µM. In turn, `COc1cccc(Nc2nccc(-c3ccc(C)o3)n2)c1` came in with an IC50 of 1.5 µM. For `CC(=O)c1ccc(Nc2nccc(-c3cccnc3)n2)cc1`, it took 0.8 µM to reach half-maximal inhibition (IC50). Take `c1cc(Nc2nccc(-c3ccco3)n2)cc(-n2ccnc2)c1`: the IC50 was found to be 0.8 µM. On to `CCOC(=O)c1cccc(Nc2nccc(-c3cccnc3)n2)c1`, for which the midpoint of inhibition, the IC50, lay at 10.5 µM. Still for that read-out and setting: the result for `Cc1cc(-c2ccco2)nc(Nc2ccccc2)n1` reads 17.7 µM; that for `CC(=O)Nc1ccc(Nc2nccc(-c3ccccn3)n2)cc1`, 1.5 µM; that for `Cc1cc(C)cc(Nc2ncc(C)c(-c3cccnc3)n2)c1`, above 24 µM.

In the case of `COc1cccc(Nc2nccc(-c3ccsc3)n2)c1`, the midpoint of inhibition, the IC50, lay at 1.8 µM. As for `Cc1cccc(Nc2nccc(-c3cc(C)oc3C)n2)c1`, the half-maximal inhibitory concentration (IC50) was found to be 28.5 µM. The same measure, in the same setting: the result for `CCN(CC)CCOc1ccc(Nc2nccc(-c3ccncc3)n2)cc1` reads 0.2 µM. Consider `CC1CCN(c2cccc(Nc3nccc(-c4cccs4)n3)c2)CC1`, for which the IC50 was 3.5 µM. Consider `COc1cccc(Nc2nccc(-c3cc(C)oc3C)n2)c1`, for which half-maximal inhibition (IC50) was put at 5.8 µM. `CC1CCN(c2ccc(Nc3nccc(-c4ccncc4)n3)cc2)CC1` came in with an IC50 of 0.6 µM. Compound `CN(C)CCCOc1ccc(Nc2nccc(-c3cccnc3)n2)cc1` had an IC50 of 0.6 µM. On the same count and under the same terms, next, `CN(C)c1cccc(Nc2nccc(-c3ccccn3)n2)c1`: 0.4 µM.

`CCc1ccc(Nc2nccc(-c3ccncc3)n2)cc1` had an IC50 of 7.7 µM. For `CN(C)c1ccc(Nc2nccc(-c3ccncc3)n2)cc1`, half-maximal inhibition (IC50) required 3.7 µM. `NS(=O)(=O)c1ccc(Nc2nccc(-c3ccccn3)n2)cc1` displayed an IC50 of 4.6 µM. `CCN(CC)CCCOc1ccc(Nc2nccc(-c3ccncc3)n2)cc1` gave an IC50 of 1.3 µM.

For the compound `CCN(CC)CCSc1ccc(Nc2nccc(-c3ccncc3)n2)cc1`, the midpoint of inhibition, the IC50, lay at 1 µM. In the case of `Cc1cc(-c2ccccn2)nc(Nc2ccc(N(C)C)cc2)n1`, the IC50 is 31.9 µM. `CCc1ccc(Nc2nccc(-c3cc(C)oc3C)n2)cc1` yielded a 50% inhibitory concentration (IC50) of 19.2 µM. On to `CCN(CC)CCOc1cccc(Nc2nccc(-c3ccncc3)n2)c1`, for which the midpoint of inhibition, the IC50, lay at 0.6 µM. `CCN(CC)c1ccc(Nc2nccc(-c3ccc(C)o3)n2)cc1` came in with an IC50 of 28 µM. Compound `CN(C)CCOc1ccc(Nc2nccc(-c3cccnc3)n2)cc1` returned an IC50 of 0.7 µM. Same read-out and setting: the result for `CC(=O)c1cccc(Nc2nccc(-c3cccnc3)n2)c1` reads 4.1 µM; that for `c1cc(-c2ccnc(Nc3ccc(-n4ccnc4)cc3)n2)ccn1`, 7.6 µM; that for `Cc1cccc(Nc2nccc(-c3cccnc3)n2)c1`, 1.5 µM. On to `CC(=O)Nc1ccc(Nc2nccc(-c3ccncc3)n2)cc1`, for which it took 5.3 µM to reach half-maximal inhibition (IC50). `Cc1cccc(Nc2nccc(-c3ccsc3)n2)c1` registered an IC50 of 3.8 µM. Still for that read-out and setting: the result for `c1cc(Nc2nccc(-c3cccs3)n2)cc(-n2ccnc2)c1` reads 0.3 µM; that for `NS(=O)(=O)c1cccc(Nc2nccc(-c3ccncc3)n2)c1`, 0.5 µM. `Cc1cc(-c2ccncc2)nc(Nc2cccc(N(C)C)c2)n1` displayed an IC50 above 24 µM. Regarding `c1cncc(-c2ccnc(Nc3ccc(-n4ccnc4)cc3)n2)c1`, it took 1.3 µM to reach half-maximal inhibition (IC50). In turn, `CN(C)c1ccc(Nc2nccc(-c3cccs3)n2)cc1` gave an IC50 of 0.9 µM. Still for that read-out and setting: the result for `CNc1ccc(Nc2nccc(-c3cccnc3)n2)cc1` reads 2.1 µM; that for `Oc1ccc(Nc2nccc(-c3cccnc3)n2)cc1`, 5.1 µM; that for `NS(=O)(=O)c1ccc(Nc2nccc(-c3cccnc3)n2)cc1`, 0.2 µM. Compound `COc1cccc(Nc2nccc(-c3ccco3)n2)c1` showed an IC50 of 0.4 µM. `CN(C)c1ccc(Nc2nccc(-c3ccccn3)n2)cc1`: the IC50 was 3.3 µM. Same read-out and setting: the result for `Fc1ccc(Nc2nccc(-c3ccncc3)n2)cc1` reads 1.9 µM. In turn, `CC(C)N(CCOc1ccc(Nc2nccc(-c3cccnc3)n2)cc1)C(C)C` returned an IC50 of 4.6 µM. In turn, `CN(C)c1ccccc1Nc1nccc(-c2ccncc2)n1` had an IC50 of 36.2 µM. `COc1ccc(Nc2nccc(-c3cc[n+](C)cc3)n2)cc1` gave an IC50 of 33.3 µM.

For the compound `CC(=O)Nc1cccc(Nc2nccc(-c3ccccn3)n2)c1`, the midpoint of inhibition, the IC50, lay at 0.3 µM. `CCc1cccc(Nc2nccc(-c3ccco3)n2)c1`: it took 9.7 µM to reach half-maximal inhibition (IC50).

As a reminder, the IC50 is the concentration that gives 50% inhibition. A lower IC50 goes with higher potency.

For the origin of these results see ChEMBL document CHEMBL1126800, “Preparation of substituted N-phenyl-4-aryl-2-pyrimidinamines as mediator release inhibitors” (J Med Chem, 1993).
